Source: ChEMBL document CHEMBL1135932, “5'-Deoxy congeners of 9-(3-amido-3-deoxy-beta-D-xylofuranosyl)-N(6)-cyclopentyladenine: new adenosine A(1) receptor antagonists and inverse agonists” (J Med Chem, 2002)

Tests used:
Adenosine receptor A1 [1] = biological target: T1, Adenosine receptor A1 (Rattus norvegicus, UniProt P25099); experiment: Binding affinity at rat Adenosine A1 receptor in the absence of GTP
T1 sequence (P25099 whole entry): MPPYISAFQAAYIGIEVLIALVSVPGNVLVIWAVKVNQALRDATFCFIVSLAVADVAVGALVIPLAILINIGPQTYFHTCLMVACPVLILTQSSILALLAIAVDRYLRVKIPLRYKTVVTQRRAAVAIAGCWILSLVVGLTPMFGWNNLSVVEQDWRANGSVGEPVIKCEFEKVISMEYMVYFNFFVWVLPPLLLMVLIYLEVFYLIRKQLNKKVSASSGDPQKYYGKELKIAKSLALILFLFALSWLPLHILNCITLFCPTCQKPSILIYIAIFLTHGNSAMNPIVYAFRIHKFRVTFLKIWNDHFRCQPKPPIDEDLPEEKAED
In short: (§1)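 GTP shift taken from these two Ki values. Done only for compounds giving >50% radioligand displacement at 10⁻⁶ M. At least three independent experiments in duplicate.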

Adenosine receptor A1 [2] = biological target: T1, Adenosine receptor A1; experiment: Binding affinity at rat Adenosine A1 receptor in the presence of GTP; in short: as §1
[3] = biological target: T2, Adenosine receptor A1 (Homo sapiens) (UniProt P30542); experiment: Forskolin-induced cAMP production at human Adenosine A1 receptor receptor; assay type: functional
T2 sequence (whole entry): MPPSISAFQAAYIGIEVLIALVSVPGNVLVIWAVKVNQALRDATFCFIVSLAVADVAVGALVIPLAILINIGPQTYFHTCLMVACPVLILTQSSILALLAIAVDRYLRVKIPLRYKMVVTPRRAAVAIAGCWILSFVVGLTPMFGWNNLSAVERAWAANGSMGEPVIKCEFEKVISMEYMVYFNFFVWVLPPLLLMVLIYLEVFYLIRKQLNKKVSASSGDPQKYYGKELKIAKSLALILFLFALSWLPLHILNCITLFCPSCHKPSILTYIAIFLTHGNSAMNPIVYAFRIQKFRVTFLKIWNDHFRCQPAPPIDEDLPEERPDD
In short: (§2)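 Human A1-expressing CHO cells seeded at 2 × 10⁵ cells/well. Next day, 30 min at 37 °C in Hepes-buffered medium pH 7.4 with adenosine deaminase (5 U/mL), cilostamide (50 μM) and rolipram (50 μM). […] Expressed as % of forskolin.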

Adenosine receptor A1 [4] = biological target: T3, Adenosine receptor A1 (Homo sapiens, UniProt P30542); experiment: Binding affinity at human Adenosine A1 receptor expressed in CHO cells; assay type: cell-based
T3 sequence (P30542 whole entry): T2 sequence (whole entry)
In short: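 Membranes from CHO cells stably expressing human A1 receptor (~3 pmol/mg protein), 6 μg, incubated 1 h at 25 °C in 50 mM Tris HCl pH 7.4 with ~1.6 nM [³H]DPCPX and increasing test concentrations. Stopped by dilution in ice-cold buffer, then filtration. At least three independent experiments in duplicate.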

[5] = biological target: T2, Adenosine receptor A1 (Homo sapiens); experiment: Forskolin-induced cAMP production at human Adenosine A1 receptor; assay type: functional; in short: as §2
[6] = biological target: T2, Adenosine receptor A1 (Homo sapiens); experiment: Forskolin-induced cAMP production at human A1 adenosine receptor; assay type: functional; in short: as §2
[7] = biological target: T4, Adenosine receptor A1 (Rattus norvegicus) (UniProt P25099); experiment: Percent displacement of radioligand at 10e-6 M from rat Adenosine A1 receptor
T4 sequence (whole entry): T1 sequence (P25099 whole entry)
In short: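 Radioligand displacement by ligand at 10⁻⁶ M, using rat cortical membranes labelled with [³H]DPCPX.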

Adenosine receptor A2a = Adenosine receptor A2a (Rattus norvegicus, UniProt P30543); experiment: Binding affinity at rat Adenosine A2A receptor
In short: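 Rat striatal membranes with [³H]ZM241385 as radioligand. At least three independent experiments in duplicate.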

Chain of Adenosine receptor A2a (P30543 whole entry): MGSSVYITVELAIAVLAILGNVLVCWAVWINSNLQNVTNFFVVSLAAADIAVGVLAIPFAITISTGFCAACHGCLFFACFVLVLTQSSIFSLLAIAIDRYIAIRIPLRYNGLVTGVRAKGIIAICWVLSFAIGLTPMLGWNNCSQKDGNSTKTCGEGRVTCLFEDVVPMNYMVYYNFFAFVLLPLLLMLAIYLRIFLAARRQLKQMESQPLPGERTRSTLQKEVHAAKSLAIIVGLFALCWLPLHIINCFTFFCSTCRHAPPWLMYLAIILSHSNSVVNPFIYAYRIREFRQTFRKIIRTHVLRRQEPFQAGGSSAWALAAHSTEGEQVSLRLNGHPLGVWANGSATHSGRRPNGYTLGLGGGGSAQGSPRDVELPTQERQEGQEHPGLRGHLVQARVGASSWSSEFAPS

SMILES | Ki (Adenosine receptor A1 [1]) | Ki (Adenosine receptor A1 [2]) | Ki (Adenosine receptor A1 [4]) | Production [5] | other results
CCc1ccc(C(=O)N[C@@H]2[C@@H](O)[C@H](n3cnc4c(NC5CCCC5)ncnc43)O[C@@H]2C)cc1 | 240 nM |  |  |  | 
Cn1cnc2c(NC3CCCC3)ncnc21 | 279 nM | 259 nM | 1190 nM |  | Production [3]: 139%
CCCn1c(=O)c2[nH]c(C3CCCC3)nc2n(CCC)c1=O |  |  |  | 157% | 
C[C@H]1O[C@@H](n2cnc3c(NC4CCCC4)ncnc32)[C@H](O)[C@H]1NC(=O)C1(c2ccccc2)CCCCC1 | 286 nM | 210 nM |  |  | 
C[C@H]1O[C@@H](n2cnc3c(NC4CCCC4)ncnc32)[C@H](O)[C@H]1NC(=O)c1ccc(F)c(Cl)c1 |  |  |  |  | Displacement [7]: 44%
CC(C)c1ccc(C(=O)N[C@@H]2[C@@H](O)[C@H](n3cnc4c(NC5CCCC5)ncnc43)O[C@@H]2C)cc1 | 270 nM |  |  |  | 
CC(C)c1ccc(C(=O)N[C@@H]2[C@@H](O)[C@H](n3cnc4c(NC5CCCC5)ncnc43)O[C@@H]2CO)cc1 | 171 nM |  |  |  | Ki (Adenosine receptor A2a): 437 nM
Cc1ccc(C(=O)N[C@@H]2[C@@H](O)[C@H](n3cnc4c(NC5CCCC5)ncnc43)O[C@@H]2C)cc1C | 236 nM |  |  |  | 
C[C@H]1O[C@@H](n2cnc3c(NC4CCCC4)ncnc32)[C@H](O)[C@H]1NC(=O)C1(c2ccccc2)CCCC1 | 138 nM | 114 nM |  |  | 
C[C@H]1O[C@@H](n2cnc3c(NC4CCCC4)ncnc32)[C@H](O)[C@H]1NC(=O)CCCOc1ccccc1 | 473 nM |  |  |  | 
Cc1ccc(C(=O)N[C@@H]2[C@@H](O)[C@H](n3cnc4c(NC5CCCC5)ncnc43)O[C@@H]2C)cc1F |  |  |  |  | Dispacement [7]: 47%

The remaining compounds from weak to strong by Ki (Adenosine receptor A1 [1]), led by results:

Ki (Adenosine receptor A1 [1]) | Ki (Adenosine receptor A1 [2]) | Ki (Adenosine receptor A1 [4]) | Production [5] | SMILES | other results
112 nM |  | 773 nM | 135% | Cc1ccc(C(=O)N[C@@H]2[C@@H](O)[C@H](n3cnc4c(NC5CCCC5)ncnc43)O[C@@H]2CO)cc1F | 
110 nM | 470 nM |  |  | OC[C@H]1O[C@@H](n2cnc3c(NC4CCCC4)ncnc32)C[C@H]1O | 
102 nM |  | 443 nM | 126% | O=C(N[C@@H]1[C@@H](O)[C@H](n2cnc3c(NC4CCCC4)ncnc32)O[C@@H]1CO)c1ccc2c(c1)OCO2 | 
98 nM | 70 nM | 971 nM | 182% | C[C@H]1O[C@@H](n2cnc3c(NC4CCCC4)ncnc32)[C@H](O)[C@H]1NC(=O)C1CCCC[C@H]1C(=O)c1cccs1 (some centres not stated) | 
78 nM | 54 nM | 579 nM | 125% | O=C(N[C@@H]1[C@@H](O)[C@H](n2cnc3c(NC4CCCC4)ncnc32)O[C@@H]1CO)c1ccc(F)c(Cl)c1 | 
70 nM | 450 nM |  |  | C[C@H]1O[C@@H](n2cnc3c(NC4CCCC4)ncnc32)[C@H](O)[C@H]1O | 
67 nM | 46 nM | 630 nM | 152% | O=C(CCCc1cccs1)N[C@@H]1[C@@H](O)[C@H](n2cnc3c(NC4CCCC4)ncnc32)O[C@@H]1CO | 
55 nM | 38 nM | 419 nM | 148% | C[C@H]1O[C@@H](n2cnc3c(NC4CCCC4)ncnc32)[C@H](O)[C@H]1NC(=O)CCCc1cccs1 | 
24 nM | 17 nM | 137 nM |  | Cc1ccc(C(=O)N[C@@H]2[C@@H](O)[C@H](n3cnc4c(NC5CCCC5)ncnc43)O[C@@H]2CO)cc1C | Production [6]: 126%
